# Assay results: ChEMBL document CHEMBL5108039, “Piperazine tethered bergenin heterocyclic hybrids: design, synthesis, anticancer activity, and molecular docking studies” (RSC Med Chem, 2022)
# The source made the active and inactive calls. No cut-off for these calls is given here.
# Tests used:
# CAL-27 [1] = test: Induction of apoptosis in human CAL-27 cells assessed as late apoptotic cells at 32 uM incubated for 24 hrs by Annexin V-FITC/PI staining based flow cytometric analysis (reference value: 0.1 %); type: functional
# Procedure, shortened: (§1)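 CAL27 cells were treated with vehicle, doxorubicin or test compounds at 10–63 μM, and apoptosis was assessed by annexin V–FITC/PI staining with flow cytometry. Cells were scored as live, early apoptotic, late apoptotic or necrotic. The vehicle was DMSO (0.01%).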
# CAL-27 [2] = test: Induction of apoptosis in human CAL-27 cells assessed as live cells at 16 uM incubated for 24 hrs by Annexin V-FITC/PI staining based flow cytometric analysis (reference value: 99.8 %); type: functional; procedure, shortened: as §1
# SCC-9 [3] = test: Cytotoxicity against human SCC-9 cells assessed as cell growth inhibition; type: functional, cell-based
# Procedure, shortened: (§2)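 Compounds were dissolved in sterile DMSO as 10 mg ml−1 stocks and tested for in vitro growth inhibition of human cancer cell lines. Doxorubicin was the standard drug and DMSO (0.01%) the vehicle control. IC50 values are reported as means.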
# CAL-27 [4] = test: Cell cycle arrest in human CAL-27 cells assessed as accumulation at G0/G1 phase at 32 uM incubated for 24 hrs by flow cytometry (reference value: 77.6 %); type: functional
# CAL-27 [5] = test: Induction of apoptosis in human CAL-27 cells assessed as downregulation of Nanog gene expression at 16 uM by qRT-PCR analysis; type: functional, cell-based
# Procedure, shortened: (§3)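 CAL27 cells were treated with test compounds at several concentrations. Relative expression of vimentin, E-cad, Nanog, Oct-4, Bax and BcL-2 was measured by qRT-PCR against vehicle-treated control cells.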
# SCC-9 [6] = test: Induction of apoptosis in human SCC-9 cells assessed as downregulation of BcL-2 gene expression at 16 uM by qRT-PCR analysis; type: functional, cell-based
# CAL-27 [7] = test: Cell cycle arrest in human CAL-27 cells assessed as accumulation at G2/M phase at 32 uM incubated for 24 hrs by flow cytometry (reference value: 11.9 %); type: functional
# CAL-27 [8] = test: Induction of apoptosis in human CAL-27 cells assessed as early apoptotic cells at 32 uM incubated for 24 hrs by Annexin V-FITC/PI staining based flow cytometric analysis (reference value: 0.1 %); type: functional; procedure, shortened: as §1
# SCC-9 [9] = test: Induction of apoptosis in human SCC-9 cells assessed as early apoptotic cells at 32.4 uM incubated for 24 hrs by Annexin V-FITC/PI staining based flow cytometric analysis (reference value: 2.8 %); type: functional
# SCC-9 [10] = test: Induction of apoptosis in human SCC-9 cells assessed as necrotic cells at 16.2 uM incubated for 24 hrs by Annexin V-FITC/PI staining based flow cytometric analysis (reference value: 0.1 %); type: functional
# CAL-27 [11] = test: Cell cycle arrest in human CAL-27 cells assessed as accumulation at G0/G1 phase at 16 uM incubated for 24 hrs by flow cytometry (reference value: 77.6 %); type: functional
# CAL-27 [12] = test: Cell cycle arrest in human CAL-27 cells assessed as accumulation at S phase at 16 uM incubated for 24 hrs by flow cytometry (reference value: 3.6 %); type: functional
# CAL-27 [13] = test: Induction of apoptosis in human CAL-27 cells assessed as downregulation of Oct-4 gene expression at 32 uM by qRT-PCR analysis; type: functional, cell-based; procedure, shortened: as §3
# SCC-9 [14] = test: Induction of apoptosis in human SCC-9 cells assessed as downregulation of vimentin gene expression at 16 uM by qRT-PCR analysis; type: functional, cell-based
# CAL-27 [15] = test: Cytotoxicity against human CAL-27 cells assessed as cell growth inhibition; type: functional, cell-based; procedure, shortened: as §2
# CAL-27 [16] = test: Induction of apoptosis in human CAL-27 cells assessed as upregulation of E-cad gene expression at 32 uM by qRT-PCR analysis; type: functional, cell-based
# Procedure, shortened: (§4)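 CAL27 cells were treated with test agents at different concentrations. Relative mRNA levels of vimentin, E-cad, Nanog, Oct-4, Bax and Bcl-2 were then quantified by qRT-PCR as apoptosis, EMT and stemness markers.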
# HCT-15 = test: Cytotoxicity against human HCT-15 cells assessed as cell growth inhibition; type: functional, cell-based; procedure, shortened: as §2
# CAL-27 [17] = test: Induction of apoptosis in human CAL-27 cells assessed as upregulation of E-cad gene expression at 16 uM by qRT-PCR analysis; type: functional, cell-based; procedure, shortened: as §4
# CAL-27 [18] = test: Induction of apoptosis in human CAL-27 cells assessed as late apoptotic cells at 16 uM incubated for 24 hrs by Annexin V-FITC/PI staining based flow cytometric analysis (reference value: 0.1 %); type: functional; procedure, shortened: as §1
# CAL-27 [19] = test: Induction of apoptosis in human CAL-27 cells assessed as necrotic cells at 16 uM incubated for 24 hrs by Annexin V-FITC/PI staining based flow cytometric analysis (reference value: 0.0 %); type: functional; procedure, shortened: as §1
# CAL-27 [20] = test: Induction of apoptosis in human CAL-27 cells assessed as downregulation of BcL-2 gene expression at 32 uM by qRT-PCR analysis; type: functional, cell-based; procedure, shortened: as §3
# MCF7 = test: Cytotoxicity against human MCF7 cells assessed as cell growth inhibition; type: functional, cell-based; procedure, shortened: as §2
# CAL-27 [21] = test: Cell cycle arrest in human CAL-27 cells assessed as accumulation at G2/M phase at 16 uM incubated for 24 hrs by flow cytometry (reference value: 11.9 %); type: functional
# SCC-9 [22] = test: Induction of apoptosis in human SCC-9 cells assessed as live cells at 16.2 uM incubated for 24 hrs by Annexin V-FITC/PI staining based flow cytometric analysis (reference value: 95.7 %); type: functional
# SCC-9 [23] = test: Induction of apoptosis in human SCC-9 cells assessed as upregulation of E-cad gene expression at 32 uM by qRT-PCR analysis; type: functional, cell-based
# CAL-27 [24] = test: Induction of apoptosis in human CAL-27 cells assessed as downregulation of BcL-2 gene expression at 16 uM by qRT-PCR analysis; type: functional, cell-based; procedure, shortened: as §3
# CAL-27 [25] = test: Induction of apoptosis in human CAL-27 cells assessed as downregulation of Nanog gene expression at 32 uM by qRT-PCR analysis; type: functional, cell-based; procedure, shortened: as §3
# SCC-9 [26] = test: Induction of apoptosis in human SCC-9 cells assessed as upregulation of Bax gene expression at 32 uM by qRT-PCR analysis; type: functional, cell-based
# SCC-9 [27] = test: Induction of apoptosis in human SCC-9 cells assessed as upregulation of Bax gene expression at 16 uM by qRT-PCR analysis; type: functional, cell-based
# SCC-9 [28] = test: Cell cycle arrest in human SCC-9 cells assessed as accumulation at G0/G1 phase at 16.2 uM incubated for 24 hrs by flow cytometry (reference value: 70.8 %); type: functional
# SCC-9 [29] = test: Induction of apoptosis in human SCC-9 cells assessed as live cells at 32.4 uM incubated for 24 hrs by Annexin V-FITC/PI staining based flow cytometric analysis (reference value: 95.7 %); type: functional
# A549 = test: Cytotoxicity against human A549 cells assessed as cell growth inhibition; type: functional, cell-based
# Procedure, shortened: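 Compounds were dissolved in sterile DMSO as 10 mg ml−1 stocks and tested in vitro for cytotoxicity in a cell-line panel, with DMSO (0.01%) as vehicle control and doxorubicin as standard. Mean IC50 values were reported, and the normal lung epithelial cells were tested up to 100 μM.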
# SCC-9 [30] = test: Induction of apoptosis in human SCC-9 cells assessed as downregulation of Nanog gene expression at 16 uM by qRT-PCR analysis; type: functional, cell-based
# SCC-9 [31] = test: Induction of apoptosis in human SCC-9 cells assessed as late apoptotic cells at 16.2 uM incubated for 24 hrs by Annexin V-FITC/PI staining based flow cytometric analysis (reference value: 1.4 %); type: functional
structure (smiles),measurement,setting,value
COc1ccc(-c2csc(NC(=O)CN3CCN(Cc4c(O)c(OC)c(O)c5c4C(=O)OC4C5O[C@H](CO)[C@@H](O)[C@@H]4O)CC3)n2)cc1 (some centres undefined),Activity,CAL-27 [1],4.3%
same,Activity,CAL-27 [2],94.5%
same,IC50,SCC-9 [3],32.4 µM
same,Activity,CAL-27 [4],87.1%
same,Activity,CAL-27 [5],Active
same,Activity,SCC-9 [6],Active
same,Activity,CAL-27 [7],9.4%
same,Activity,CAL-27 [8],2.8%
same,Activity,SCC-9 [9],5.9%
same,Activity,SCC-9 [10],9.2%
same,Activity,CAL-27 [11],85.5%
same,Activity,CAL-27 [12],2.1%
same,Activity,CAL-27 [13],Active
same,Activity,SCC-9 [14],Active
same,IC50,CAL-27 [15],16 µM
same,Activity,CAL-27 [16],Active
same,IC50,HCT-15,70.5 µM
same,Activity,CAL-27 [17],Active
same,Activity,CAL-27 [18],2%
same,Activity,CAL-27 [19],0.9%
same,Activity,CAL-27 [20],Active
same,IC50,MCF7,> 100 µM
same,Activity,CAL-27 [21],12.3%
same,Activity,SCC-9 [22],44.2%
same,Activity,SCC-9 [23],Active
same,Activity,CAL-27 [24],Active
same,Activity,CAL-27 [25],Active
same,Activity,SCC-9 [26],Active
same,Activity,SCC-9 [27],Active
same,Activity,SCC-9 [28],71.4%
same,Activity,SCC-9 [29],42.8%
same,IC50,A549,> 100 µM
same,Activity,SCC-9 [30],Active
same,Activity,SCC-9 [31],40.8%
